Laboratory results published in ChEMBL document CHEMBL5058577, “EUbOPEN Chemogenomics Library 2 (Multiplex)” (2022).

System: Fibroblast
Experiment: Multiplex assay against human fibroblast
Type: toxicity, cell-based
Summary of the method: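 Compound was added to live cells that had been stained at seeding with Hoechst33342, BioTracker Green Microtubule Cytoskeleton Dye, MitoTracker Red and Annexin V Alexa Fluor 680, and imaging followed on a CQ1 microscope at 37°C and 5% CO2. CellPathfinder machine-learning gating divided cells into Hoechst high-intensity objects or normal cells, normal cells into healthy, pyknosed or fragmented nuclei, and pyknosed cells into mitotic or apoptotic. Tubulin, mitochondrial-mass and membrane-permeability phenotypes are per cents of healthy-nucleus cells.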

[1] = 12 h, 1 µM, compound concentration 1 uM, replicate 1
[2] = 12 h, 1 µM, compound concentration 1 uM, replicate 2
[3] = 12 h, 10 µM, compound concentration 10 uM, replicate 1
[4] = 12 h, 10 µM, compound concentration 10 uM, replicate 2
[5] = 24 h, 1 µM, compound concentration 1 uM, replicate 1
[6] = 24 h, 1 µM, compound concentration 1 uM, replicate 2
[7] = 24 h, 10 µM, compound concentration 10 uM, replicate 1
[8] = 24 h, 10 µM, compound concentration 10 uM, replicate 2
[9] = 48 h, 1 µM, compound concentration 1 uM, replicate 1
[10] = 48 h, 1 µM, compound concentration 1 uM, replicate 2
[11] = 48 h, 10 µM, compound concentration 10 uM, replicate 1
[12] = 48 h, 10 µM, compound concentration 10 uM, replicate 2

SMILES: Cn1cc(C(=O)OCC2CCN(CCNS(C)(=O)=O)CC2)c2ccccc21
- Population Apoptotic (%) [1]: 44%
- Population Fragmented Nuclei (%) [1]: 13%
- Population Healthy Nuclei (%) [1]: 71%
- Population Hoechst High Intensity Objects (%) [1]: 1%
- Population Membrane Permeable-Phenotype (%) [1]: 0%
- Population Mitochondria Different-Phenotype (%) [1]: 3%
- Population Mitotic Cells (%) [1]: 55%
- Population Normal (%) [1]: 98%
- Population Pyknosed Nuclei (%) [1]: 14%
- Population Tubulin-Different-Phenotype (%) [1]: 23%
- Total Cell Count [1]: 202
- Population Apoptotic (%) [2]: 33%
- Population Fragmented Nuclei (%) [2]: 21%
- Population Healthy Nuclei (%) [2]: 46%
- Population Hoechst High Intensity Objects (%) [2]: 4%
- Population Membrane Permeable-Phenotype (%) [2]: 9%
- Population Mitochondria Different-Phenotype (%) [2]: 1%
- Population Mitotic Cells (%) [2]: 66%
- Population Normal (%) [2]: 95%
- Population Pyknosed Nuclei (%) [2]: 32%
- Population Tubulin-Different-Phenotype (%) [2]: 37%
- Total Cell Count [2]: 164
- Population Apoptotic (%) [3]: 48%
- Population Fragmented Nuclei (%) [3]: 29%
- Population Healthy Nuclei (%) [3]: 55%
- Population Hoechst High Intensity Objects (%) [3]: 3%
- Population Membrane Permeable-Phenotype (%) [3]: 0%
- Population Mitochondria Different-Phenotype (%) [3]: 9%
- Population Mitotic Cells (%) [3]: 51%
- Population Normal (%) [3]: 96%
- Population Pyknosed Nuclei (%) [3]: 14%
- Population Tubulin-Different-Phenotype (%) [3]: 41%
- Total Cell Count [3]: 207
- Population Apoptotic (%) [4]: 25%
- Population Fragmented Nuclei (%) [4]: 32%
- Population Healthy Nuclei (%) [4]: 51%
- Population Hoechst High Intensity Objects (%) [4]: 5%
- Population Membrane Permeable-Phenotype (%) [4]: 5%
- Population Mitochondria Different-Phenotype (%) [4]: 7%
- Population Mitotic Cells (%) [4]: 75%
- Population Normal (%) [4]: 94%
- Population Pyknosed Nuclei (%) [4]: 16%
- Population Tubulin-Different-Phenotype (%) [4]: 47%
- Total Cell Count [4]: 184
- Population Apoptotic (%) [5]: 31%
- Population Fragmented Nuclei (%) [5]: 13%
- Population Healthy Nuclei (%) [5]: 74%
- Population Hoechst High Intensity Objects (%) [5]: 5%
- Population Membrane Permeable-Phenotype (%) [5]: 0%
- Population Mitochondria Different-Phenotype (%) [5]: 0%
- Population Mitotic Cells (%) [5]: 68%
- Population Normal (%) [5]: 94%
- Population Pyknosed Nuclei (%) [5]: 11%
- Population Tubulin-Different-Phenotype (%) [5]: 23%
- Total Cell Count [5]: 201
- Population Apoptotic (%) [6]: 30%
- Population Fragmented Nuclei (%) [6]: 25%
- Population Healthy Nuclei (%) [6]: 47%
- Population Hoechst High Intensity Objects (%) [6]: 2%
- Population Membrane Permeable-Phenotype (%) [6]: 7%
- Population Mitochondria Different-Phenotype (%) [6]: 6%
- Population Mitotic Cells (%) [6]: 69%
- Population Normal (%) [6]: 97%
- Population Pyknosed Nuclei (%) [6]: 26%
- Population Tubulin-Different-Phenotype (%) [6]: 48%
- Total Cell Count [6]: 168
- Population Apoptotic (%) [7]: 80%
- Population Fragmented Nuclei (%) [7]: 33%
- Population Healthy Nuclei (%) [7]: 53%
- Population Hoechst High Intensity Objects (%) [7]: 5%
- Population Membrane Permeable-Phenotype (%) [7]: 0%
- Population Mitochondria Different-Phenotype (%) [7]: 3%
- Population Mitotic Cells (%) [7]: 20%
- Population Normal (%) [7]: 94%
- Population Pyknosed Nuclei (%) [7]: 13%
- Population Tubulin-Different-Phenotype (%) [7]: 42%
- Total Cell Count [7]: 201
- Population Apoptotic (%) [8]: 41%
- Population Fragmented Nuclei (%) [8]: 40%
- Population Healthy Nuclei (%) [8]: 43%
- Population Hoechst High Intensity Objects (%) [8]: 4%
- Population Membrane Permeable-Phenotype (%) [8]: 3%
- Population Mitochondria Different-Phenotype (%) [8]: 5%
- Population Mitotic Cells (%) [8]: 58%
- Population Normal (%) [8]: 95%
- Population Pyknosed Nuclei (%) [8]: 16%
- Population Tubulin-Different-Phenotype (%) [8]: 52%
- Total Cell Count [8]: 188
- Population Apoptotic (%) [9]: 54%
- Population Fragmented Nuclei (%) [9]: 14%
- Population Healthy Nuclei (%) [9]: 72%
- Population Hoechst High Intensity Objects (%) [9]: 5%
- Population Membrane Permeable-Phenotype (%) [9]: 0%
- Population Mitochondria Different-Phenotype (%) [9]: 1%
- Population Mitotic Cells (%) [9]: 45%
- Population Normal (%) [9]: 94%
- Population Pyknosed Nuclei (%) [9]: 12%
- Population Tubulin-Different-Phenotype (%) [9]: 23%
- Total Cell Count [9]: 197
- Population Apoptotic (%) [10]: 52%
- Population Fragmented Nuclei (%) [10]: 33%
- Population Healthy Nuclei (%) [10]: 54%
- Population Hoechst High Intensity Objects (%) [10]: 4%
- Population Membrane Permeable-Phenotype (%) [10]: 5%
- Population Mitochondria Different-Phenotype (%) [10]: 2%
- Population Mitotic Cells (%) [10]: 47%
- Population Normal (%) [10]: 95%
- Population Tubulin-Different-Phenotype (%) [10]: 43%
- Total Cell Count [10]: 177
- Population Apoptotic (%) [11]: 68%
- Population Fragmented Nuclei (%) [11]: 28%
- Population Healthy Nuclei (%) [11]: 58%
- Population Hoechst High Intensity Objects (%) [11]: 9%
- Population Membrane Permeable-Phenotype (%) [11]: 0%
- Population Mitochondria Different-Phenotype (%) [11]: 9%
- Population Mitotic Cells (%) [11]: 32%
- Population Normal (%) [11]: 90%
- Population Pyknosed Nuclei (%) [11]: 13%
- Population Tubulin-Different-Phenotype (%) [11]: 49%
- Total Cell Count [11]: 199
- Population Apoptotic (%) [12]: 50%
- Population Fragmented Nuclei (%) [12]: 40%
- Population Healthy Nuclei (%) [12]: 46%
- Population Hoechst High Intensity Objects (%) [12]: 6%
- Population Membrane Permeable-Phenotype (%) [12]: 2%
- Population Mitochondria Different-Phenotype (%) [12]: 8%
- Population Mitotic Cells (%) [12]: 50%
- Population Normal (%) [12]: 93%
- Population Pyknosed Nuclei (%) [12]: 12%
- Population Tubulin-Different-Phenotype (%) [12]: 60%
- Total Cell Count [12]: 190

SMILES: CCn1c(-c2nc3cc(C(=O)N4CCCC(N)C4)ccc3n2C)cc2ccccc21.Cl (configuration not stated)
- Population Apoptotic (%) [1]: 63%
- Population Fragmented Nuclei (%) [1]: 17%
- Population Healthy Nuclei (%) [1]: 67%
- Population Hoechst High Intensity Objects (%) [1]: 3%
- Population Membrane Permeable-Phenotype (%) [1]: 0%
- Population Mitochondria Different-Phenotype (%) [1]: 4%
- Population Mitotic Cells (%) [1]: 36%
- Population Normal (%) [1]: 96%
- Population Pyknosed Nuclei (%) [1]: 15%
- Population Tubulin-Different-Phenotype (%) [1]: 27%
- Total Cell Count [1]: 128
- Population Apoptotic (%) [2]: 32%
- Population Fragmented Nuclei (%) [2]: 21%
- Population Healthy Nuclei (%) [2]: 54%
- Population Hoechst High Intensity Objects (%) [2]: 5%
- Population Membrane Permeable-Phenotype (%) [2]: 2%
- Population Mitochondria Different-Phenotype (%) [2]: 17%
- Population Mitotic Cells (%) [2]: 67%
- Population Normal (%) [2]: 94%
- Population Pyknosed Nuclei (%) [2]: 23%
- Population Tubulin-Different-Phenotype (%) [2]: 41%
- Total Cell Count [2]: 167
- Population Apoptotic (%) [3]: 41%
- Population Fragmented Nuclei (%) [3]: 22%
- Population Healthy Nuclei (%) [3]: 63%
- Population Hoechst High Intensity Objects (%) [3]: 1%
- Population Membrane Permeable-Phenotype (%) [3]: 0%
- Population Mitochondria Different-Phenotype (%) [3]: 18%
- Population Mitotic Cells (%) [3]: 58%
- Population Normal (%) [3]: 98%
- Population Pyknosed Nuclei (%) [3]: 14%
- Population Tubulin-Different-Phenotype (%) [3]: 69%
- Total Cell Count [3]: 221
- Population Apoptotic (%) [4]: 38%
- Population Fragmented Nuclei (%) [4]: 32%
- Population Healthy Nuclei (%) [4]: 37%
- Population Hoechst High Intensity Objects (%) [4]: 3%
- Population Mitochondria Different-Phenotype (%) [4]: 19%
- Population Mitotic Cells (%) [4]: 61%
- Population Normal (%) [4]: 96%
- Population Pyknosed Nuclei (%) [4]: 29%
- Population Tubulin-Different-Phenotype (%) [4]: 80%
- Total Cell Count [4]: 186
- Population Apoptotic (%) [5]: 50%
- Population Fragmented Nuclei (%) [5]: 22%
- Population Healthy Nuclei (%) [5]: 68%
- Population Hoechst High Intensity Objects (%) [5]: 0%
- Population Membrane Permeable-Phenotype (%) [5]: 0%
- Population Mitochondria Different-Phenotype (%) [5]: 5%
- Population Mitotic Cells (%) [5]: 50%
- Population Normal (%) [5]: 99%
- Population Pyknosed Nuclei (%) [5]: 9%
- Population Tubulin-Different-Phenotype (%) [5]: 30%
- Total Cell Count [5]: 127
- Population Apoptotic (%) [6]: 55%
- Population Fragmented Nuclei (%) [6]: 27%
- Population Healthy Nuclei (%) [6]: 54%
- Population Hoechst High Intensity Objects (%) [6]: 9%
- Population Membrane Permeable-Phenotype (%) [6]: 3%
- Population Mitochondria Different-Phenotype (%) [6]: 20%
- Population Mitotic Cells (%) [6]: 44%
- Population Normal (%) [6]: 90%
- Population Pyknosed Nuclei (%) [6]: 17%
- Population Tubulin-Different-Phenotype (%) [6]: 41%
- Total Cell Count [6]: 184
- Population Apoptotic (%) [7]: 70%
- Population Fragmented Nuclei (%) [7]: 22%
- Population Healthy Nuclei (%) [7]: 66%
- Population Hoechst High Intensity Objects (%) [7]: 3%
- Population Membrane Permeable-Phenotype (%) [7]: 0%
- Population Mitochondria Different-Phenotype (%) [7]: 22%
- Population Mitotic Cells (%) [7]: 29%
- Population Normal (%) [7]: 96%
- Population Pyknosed Nuclei (%) [7]: 10%
- Population Tubulin-Different-Phenotype (%) [7]: 76%
- Total Cell Count [7]: 231
- Population Apoptotic (%) [8]: 59%
- Population Fragmented Nuclei (%) [8]: 30%
- Population Healthy Nuclei (%) [8]: 46%
- Population Hoechst High Intensity Objects (%) [8]: 4%
- Population Membrane Permeable-Phenotype (%) [8]: 2%
- Population Mitochondria Different-Phenotype (%) [8]: 32%
- Population Mitotic Cells (%) [8]: 40%
- Population Normal (%) [8]: 95%
- Population Pyknosed Nuclei (%) [8]: 23%
- Population Tubulin-Different-Phenotype (%) [8]: 82%
- Total Cell Count [8]: 189
- Population Apoptotic (%) [9]: 66%
- Population Fragmented Nuclei (%) [9]: 23%
- Population Healthy Nuclei (%) [9]: 67%
- Population Hoechst High Intensity Objects (%) [9]: 2%
- Population Membrane Permeable-Phenotype (%) [9]: 1%
- Population Mitochondria Different-Phenotype (%) [9]: 3%
- Population Mitotic Cells (%) [9]: 33%
- Population Normal (%) [9]: 97%
- Population Pyknosed Nuclei (%) [9]: 8%
- Population Tubulin-Different-Phenotype (%) [9]: 29%
- Total Cell Count [9]: 137
- Population Apoptotic (%) [10]: 51%
- Population Fragmented Nuclei (%) [10]: 32%
- Population Healthy Nuclei (%) [10]: 51%
- Population Hoechst High Intensity Objects (%) [10]: 5%
- Population Membrane Permeable-Phenotype (%) [10]: 2%
- Population Mitochondria Different-Phenotype (%) [10]: 23%
- Population Mitotic Cells (%) [10]: 48%
- Population Normal (%) [10]: 94%
- Population Pyknosed Nuclei (%) [10]: 15%
- Population Tubulin-Different-Phenotype (%) [10]: 49%
- Total Cell Count [10]: 193
- Population Apoptotic (%) [11]: 83%
- Population Fragmented Nuclei (%) [11]: 19%
- Population Healthy Nuclei (%) [11]: 72%
- Population Hoechst High Intensity Objects (%) [11]: 3%
- Population Membrane Permeable-Phenotype (%) [11]: 0%
- Population Mitochondria Different-Phenotype (%) [11]: 22%
- Population Mitotic Cells (%) [11]: 16%
- Population Normal (%) [11]: 96%
- Population Pyknosed Nuclei (%) [11]: 8%
- Population Tubulin-Different-Phenotype (%) [11]: 85%
- Total Cell Count [11]: 232
- Population Apoptotic (%) [12]: 60%
- Population Fragmented Nuclei (%) [12]: 33%
- Population Healthy Nuclei (%) [12]: 57%
- Population Mitochondria Different-Phenotype (%) [12]: 16%
- Population Mitotic Cells (%) [12]: 40%
- Total Cell Count [12]: 231
